ChEMBL document CHEMBL1148309, “Roles of conformational and positional adaptability in structure-based design of TMC125-R165335 (etravirine) and related non-nucleoside reverse transcriptase inhibitors that are highly potent and effective against wild-type and drug-resistant HIV-1 variants” (J Med Chem, 2004)
pEC50: −log10 of the molar value.

Assays:
Assay type in all cases: functional, organism-based
[1] = system: Human immunodeficiency virus 1; test: Potency evaluated against NNRTI-Resistant HIV-1 strain Lys103Asn
How it was run: (§1)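 Test compound dilutions in microtiter wells; HIV added at 200-250 CCID50/well and MT4 cells at 3 × 10^4 cells/well (final). Incubated 5 days at 37 °C, 5% CO2. Cytopathic effect of replicating virus read by MTT tetrazolium colorimetry. EC50 is the dose achieving 50% infection.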

[2] = system: Human immunodeficiency virus 1; test: Potency evaluated against NNRTI-Resistant HIV-1 strain Gly190Ala; how it was run: as §1
[3] = system: Human immunodeficiency virus 1; test: Potency evaluated against NNRTI-Resistant HIV-1 strain Tyr188Leu; how it was run: as §1
[4] = system: Human immunodeficiency virus 1; test: Potency evaluated against wild type HIV-1 strain IIIB; how it was run: as §1
[5] = system: Human immunodeficiency virus 1; test: Potency evaluated against NNRTI-Resistant HIV-1 strain Val106Ala; how it was run: as §1
[6] = system: Human immunodeficiency virus 1; test: Potency evaluated against NNRTI-Resistant HIV-1 strain Tyr181Cys; how it was run: as §1
[7] = system: Human immunodeficiency virus 1; test: Potency evaluated against NNRTI-Resistant HIV-1 strain Leu100Ile; how it was run: as §1

SMILES	pEC50 [1]	pEC50 [2]	pEC50 [3]	pEC50 [4]	pEC50 [5]	pEC50 [6]	pEC50 [7]
N#Cc1ccc(NC(=S)NC(=N)Cc2c(Cl)cccc2Cl)cc1	6.23	8.70	6.50	8.52	6.42	6.29	6.29
N#Cc1ccc(Nc2nc(N)nc(Cc3c(Cl)cccc3Cl)n2)cc1	7.39	9.00	6.37	8.70	7.59	6.56	6.53
N#Cc1ccc(Nc2nc(N)nc(Cc3c(Cl)ccc4[nH]ccc34)n2)cc1	7.20	8.52	6.00	8.52	7.20	6.60	6.00
N#Cc1ccc(Nc2nc(N)nc(Oc3c(Cl)cccc3Cl)n2)cc1	7.10	–	6.49	8.52	7.00	6.60	6.49
Cc1cc(C#N)cc(C)c1Oc1nc(Nc2ccc(C#N)cc2)nc(CO)c1Br	8.40	9.00	8.22	8.40	8.70	8.22	8.70
CC(=O)c1ccc(C)cc1N[C@@H](C(N)=O)c1c(Br)cccc1Br [(R)-LOVIRIDE]	5.90	5.60	4.30	8.30	6.00	4.80	7.30
Cc1cc(C)c(Nc2ccnc(Nc3ccc(C#N)cc3)n2)c(C)c1 [DAPIVIRINE]	8.40	9.00	7.40	9.00	8.52	8.10	7.80
CC(C)Nc1cccnc1N1CCN(C(=O)c2cc3cc(NS(C)(=O)=O)ccc3[nH]2)CC1 [DELAVIRDINE]	5.77	7.42	6.75	7.80	5.65	5.87	5.46
Cc1cc(C#N)cc(C)c1Oc1nc(Nc2ccc(C#N)cc2)nc(N)c1Br [ETRAVIRINE]	[…]	[…]	8.52	7.70	8.70	8.22	8.52
Cc1ccnc2c1NC(=O)c1cccnc1N2C1CC1 [NEVIRAPINE]	5.61	5.46	< 4.00	7.07	5.62	5.27	6.20
